Measured values from ChEMBL document CHEMBL1127310, “Synthesis and anticonvulsant activities of alpha-acetamido-N-benzylacetamide derivatives containing an electron-deficient alpha-heteroaromatic substituent” (1994).

Experiments:
Format in all cases: functional
Mus musculus [1] = species on record: Mus musculus; assay: Median neurologically impairing dose was determined in mice using the rotarod test
Outline: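 Male Carworth Farms No. 1 mice dosed ip and placed on a 1-in. knurled rod turning at 6 rpm. Neurotoxicity means failure to stay on the rod for 1 min. Four mice per dose in the screen, then normally eight mice per dose for the dose-response, at time of peak effect.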

[2] = Protective Index was determined using the ratio of TD50/ED50 value
Outline: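 PI is TD50/ED50 in ip-dosed mice. TD50 comes from the rotorod or the horizontal screen test. ED50 comes from the MES test. Not determined when there was no MES activity below 100 mg/kg.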

Mus musculus [3] = assay: Effective dose required to prevent tonic extension of the hind limbs in mice in the maximal electroshock seizures (MES) test when administered intraperitoneally; details: Hindlimb, ip
Outline: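 Male Carworth Farms No. 1 mice, drug given ip. Seizures elicited by 60-cycle alternating current, 50 mA, for 0.2 s via corneal electrodes. Protection means no tonic hind-limb extension. Phase I screen at 30, 100 and 300 mg/kg. Dose-response then run at varied doses, normally eight mice per dose, at time of peak effect (0.5 h or 0.25 h).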

Structure (SMILES) | TD50 (Mus musculus [1]) | PI [2] | ED50 (Mus musculus [3])
CC(=O)NC(C(=O)NCc1ccccc1)c1ccco1 (centres undefined) | ~40 mg/kg | > 3.9 | 
CC(=O)NC(C(=O)NCc1ccccc1)c1cccs1 (centres undefined) | < 100 mg/kg |  | 
CC(=O)NC(C(=O)NCc1ccccc1)c1ncco1 (centres undefined) | 38.6 mg/kg | 3.7 | 
CC(=O)NC(C(=O)NCc1ccccc1)c1nccs1 (centres undefined) | 69.1 mg/kg | 5.7 | 
CC(=O)NC(C(=O)NCc1ccccc1)c1ncccn1 (centres undefined) | 56.7 mg/kg | 7 | 8.1 mg/kg
CC(=O)NC(C(=O)NCc1ccccc1)c1ccccc1 (centres undefined) | > 40 mg/kg |  | 
CC(=O)NC(C(=O)NCc1ccccc1)c1ccsc1 (centres undefined) | < 100 mg/kg |  | 
CC(=O)NC(C(=O)NCc1ccccc1)c1ccc[nH]1 (centres undefined) | < 100 mg/kg |  | 
CCC1(c2ccccc2)C(=O)NC(=O)NC1=O [PHENOBARBITAL] | 69 mg/kg |  | 
CC(=O)NC(C(=O)NCc1ccccc1)c1ccccn1 (centres undefined) | < 100 mg/kg |  | 10.8 mg/kg
CC(=O)NC(C(=O)NCc1ccccc1)c1cnccn1 (centres undefined) | 58.2 mg/kg | 3.9 | 14.8 mg/kg
